{"source": "paper PMC3647260", "about": "(Journal of the American Heart Association: Cardiovascular …, 2013)", "key": {"ChREBP": {"system": "ChREBP", "assay": "Glucose-induced nuclear translocation of ChREBP in HepG2 cells", "format": "cell-based, human (HepG2 cells)", "details": "30 μmol/L, 24 hours; 25 mmol/L glucose + 100 nmol/L insulin after starvation; 3 experiments; P<0.05", "method_in_brief": "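HepG2 cells (kept in DMEM/10% FBS) were starved 24 h in DMEM with 5.5 mmol/L glucose. They were refed 25 mmol/L glucose plus 100 nmol/L insulin, with or without 30 μmol/L test compound, for 24 h. Nuclear and cytosolic extracts were prepared with phosphatase inhibitors and immunoblotted for ChREBP, with lamin loading controls for nuclear fractions.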"}, "NPC1L1": {"system": "NPC1L1", "assay": "NPC1L1 protein in whole-cell liver extracts", "format": "in vivo, mouse (ldlr^−/−)", "details": "8 weeks, osmotic pump, vs saline; ratio to β actin; 4 mice/group; P<0.05"}, "[1]": {"assay": "Blood cell counts, blood chemistries and overt signs of toxicity", "format": "in vivo, mouse (ldlr^−/−)", "method_in_brief": "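Western diet-fed ldlr−/− mice, treated or saline controls. Complete blood counts were run by a clinical hematology laboratory, and lymphocyte subsets were measured by flow cytometry.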"}, "[2]": {"system": "SREBP1 and SREBP2 and their target gene transcripts", "assay": "Quantitative PCR of SREBP and target gene transcripts in liver", "format": "in vivo, mouse (ldlr^−/−)", "details": "osmotic pump, vs saline, n=5; for hmgcr (HMG-CoA reductase) mRNA in liver: P<0.005", "method_in_brief": "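Total liver RNA from Western diet-fed ldlr−/− mice, given peptide or saline by osmotic pump for 4 or 8 weeks, was reverse-transcribed. Transcripts were quantified by real-time PCR with TaqMan probes, using 18S […] as the invariant control.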"}, "ldlr^−/− mice [3]": {"system": "ldlr^−/− mice", "format": "in vivo, mouse (B6.129S7-Ldlrtm1Her/J, female)", "details": "4 weeks, Western diet, osmotic pump, vs saline", "method_in_brief": "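Female ldlr−/− mice on a Western diet received peptide by subcutaneous osmotic pump (10 mg in 100 μL water) or saline. After an overnight fast, plasma cholesterol, triglycerides and glucose were measured at 1, 4 and 8 weeks, using a separate group of animals at each time.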"}, "[4]": {"system": "microbial and autoimmune inflammation", "details": "ref [29]; cited from earlier work"}, "Solubility": {"assay": "Solubility", "format": "physicochemical", "details": "method not given"}, "NFκB RelA (p65)": {"system": "NFκB RelA (p65)", "assay": "Immunoblot of phosphorylated NFκB RelA in liver extracts of treated mice", "format": "in vivo, mouse (ldlr^−/−)", "details": "8 weeks, Western diet, osmotic pump, vs saline; relative ratio to total RelA"}, "SREBP1 [5]": {"system": "SREBP1", "assay": "SREBP1 protein in liver extracts of treated mice", "format": "in vivo, mouse (ldlr^−/−)", "details": "Western diet, osmotic pump, vs saline; P<0.05; 8 weeks in Figure 6"}, "HDAC3": {"system": "HDAC3", "assay": "HDAC3 in liver nuclear extracts", "format": "in vivo, mouse (ldlr^−/−)", "details": "8 weeks, osmotic pump, vs saline; 5 mice/group", "method_in_brief": "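Liver nuclear extracts came from Western diet-fed ldlr−/− mice after 8 weeks of subcutaneous osmotic pump dosing (10 mg in 100 μL water) or saline; phosphatase inhibitors were added. HDAC3 was immunoblotted and expressed as a ratio to β-actin. Groups were compared by Mann–Whitney test.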"}, "GAPDH [6]": {"system": "GAPDH", "assay": "Pull-down assay, control protein, HepG2 extract", "format": "binding, human (HepG2 cells)", "details": "biotinylated peptide, HepG2 whole-cell extract; immunoblot", "method_in_brief": "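HepG2 cells were serum-starved overnight in DMEM/1% FBS and lysed in binding buffer (10 mmol/L HEPES pH 7.9, 150 mmol/L NaCl, 0.1% NP-40, protease inhibitors). Biotinylated peptide (10 nmol) was incubated with 1.5 mg extract overnight at 4°C. After clearing at 16 000g, it was captured on Neutravidin beads for 4 h. Beads were washed, boiled in SDS buffer and immunoblotted for importins and GAPDH.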"}, "SREBP1 [7]": {"system": "SREBP1", "assay": "SREBP1 nuclear translocation in sterol-depleted HepG2 cells", "format": "cell-based, human (HepG2 cells)", "method_in_brief": "(§1)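 HepG2 cells were sterol-depleted with hydroxypropyl-β-cyclodextrin for 15 min and rinsed. They were then incubated 2 h in DMEM/5% delipidized FBS with 10 μmol/L MG132 and 0, 10 or 30 μmol/L test compound. Nuclear and cytosolic extracts were immunoblotted for SREBPs, normalized to Lamin A/C or B (nuclear) or GAPDH/β-actin (cytosolic). Percent inhibition of nuclear translocation comes from ≥3 independent experiments.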"}, "ldlr^−/− mice [8]": {"system": "ldlr^−/− mice", "assay": "Atherosclerotic lesions in the aortic root", "format": "in vivo, mouse (B6.129S7-Ldlrtm1Her/J, female)", "details": "0.4 mg/mouse i.p. 3 times daily, 4 weeks; n=5/group", "method_in_brief": "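Female ldlr−/− mice aged 6 weeks were fed a Western diet (21% milk fat, 0.15% cholesterol) and given peptide i.p. (0.4 or 0.7 mg in 200 μL saline every 8 or 12 h), with saline controls. Mice were saline-perfused and hearts OCT-frozen. Every other 10-μm aortic sinus section was taken (15 sections, 300 μm), baked overnight at 55°C and stained with Oil-red-O/hematoxylin. Lesion area, excluding the internal elastic lamina, was averaged per mouse.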"}, "[9]": {"details": "liver, spleen, pancreas, and lungs, ref not given; cited from earlier work"}, "GAPDH [10]": {"system": "GAPDH", "assay": "Pull-down assay, nonspecific control protein, Jurkat extract", "format": "binding, human (Jurkat T cells)", "details": "biotinylated peptide, Jurkat whole-cell extract; immunoblot"}, "SREBP2 [11]": {"system": "SREBP2", "assay": "SREBP2 protein in liver extracts of treated mice", "format": "in vivo, mouse (ldlr^−/−)", "details": "Western diet, osmotic pump, vs saline; P<0.05; 8 weeks in Figure 6"}, "SREBP2 [12]": {"system": "SREBP2", "assay": "SREBP2 nuclear translocation in sterol-depleted HepG2 cells", "format": "cell-based, human (HepG2 cells)", "details": "2 hours after HPCD", "method_in_brief": "as §1"}, "NOD mice": {"system": "NOD mice", "details": "intense, short-term treatment, ref [20]; cited from earlier work"}, "[13]": {"details": "ldlr^−/− mice fed a Western diet"}}, "note": "Bridge positions count the residues as written; N and C are the ends. Peptide text beside a SMILES is read from it.", "data": [{"smiles": "CSCC[C@@H]1NC(=O)[C@H](CC(C)C)NC(=O)[C@H](CCCCN)NC(=O)[C@H](CCC(N)=O)NC(=O)[C@H](CCCNC(=N)N)NC(=O)[C@H](CCCCN)NC(=O)[C@H](CCCNC(=N)N)NC(=O)[C@H](CCC(N)=O)NC(=O)[C@H](C(C)C)NC(=O)[C@@H](NC(=O)[C@@H]2CCCN2C(=O)[C@H](C)NC(=O)[C@H](CC(C)C)NC(=O)[C@H](CC(C)C)NC(=O)[C@H](C)NC(=O)[C@H](CC(C)C)NC(=O)[C@H](CC(C)C)NC(=O)[C@@H](NC(=O)[C@H](C)NC(=O)[C@@H]2CCCN2C(=O)[C@H](CC(C)C)NC(=O)[C@H](CC(C)C)NC(=O)[C@H](C)NC(=O)[C@@H](NC(=O)[C@H](C)NC(=O)[C@H](C)N)C(C)C)C(C)C)CSSC[C@@H](C(=O)O)NC(=O)[C@@H]2CCCN2C1=O", "note": "[cSN50.1] (H-AAVALLPAVLLALLAPCVQRKRQKLMPC-OH; disulfide 17-28)", "values": [{"measurement": "attenuation of nuclear accumulation of ChREBP", "setting": "ChREBP", "result": "≈ 50%"}, {"measurement": "NPC1L1 protein in liver", "setting": "NPC1L1", "result": "significant NTM‐induced reduction"}, {"measurement": "blood cell populations and blood chemistries", "setting": "[1]; 8 weeks of treatment, other than changes shown, vs control animals", "result": "did not reveal any significant changes"}, {"measurement": "blood chemistries", "setting": "[1]; [13]", "result": "normal blood chemistries"}, {"measurement": "red blood cells, white blood cells, major lymphocyte subsets, blood platelets", "setting": "[1]; [13]", "result": "no changes"}, {"measurement": "other side effects", "setting": "[1]; subcutaneous osmotic pumps, 8 weeks", "result": "no other side effects were observed"}, {"measurement": "abcg5 transcripts in liver", "setting": "[2]; 4 and 8 weeks", "result": "not reduced"}, {"measurement": "abcg8 transcripts in liver", "setting": "[2]; 4 and 8 weeks", "result": "not reduced"}, {"measurement": "hmgcr (HMG-CoA reductase) mRNA in liver", "setting": "[2]; 4 weeks", "result": "significantly decreased expression"}, {"measurement": "srebf1 (SREBP1) transcripts in liver", "setting": "[2]; 4 weeks, P<0.05", "result": "reduced"}, {"measurement": "hmgcr (HMG-CoA reductase) mRNA in liver", "setting": "[2]; 8 weeks", "result": "significantly decreased expression"}, {"measurement": "acly (ATP citrate lyase) transcripts in liver", "setting": "[2]; 8 weeks, P<0.05", "result": "significantly reduced"}, {"measurement": "fasn1 (fatty acid synthase-1) transcripts in liver", "setting": "[2]; 8 weeks, P<0.05", "result": "significantly reduced"}, {"measurement": "srebf1 (SREBP1) transcripts in liver", "setting": "[2]; 8 weeks, P<0.05", "result": "reduced"}, {"measurement": "srebf2 (SREBP2) transcripts in liver", "setting": "[2]; 8 weeks, P<0.05", "result": "reduced"}, {"measurement": "plasma ALT (alanine transaminase)", "setting": "ldlr^−/− mice [3]", "result": "significantly reduced"}, {"measurement": "plasma AST (aspartate transaminase)", "setting": "ldlr^−/− mice [3]", "result": "significantly reduced"}, {"measurement": "biomarkers (liver transaminases) in other models of liver inflammation", "setting": "[4]", "result": "significantly reduced"}, {"measurement": "solubility", "setting": "Solubility", "result": 100, "unit": "mg/mL"}, {"measurement": "phosphorylated NFκB RelA (p65) in cytosolic and nuclear fractions of liver cells", "setting": "NFκB RelA (p65)", "result": "significantly reduced"}, {"measurement": "nuclear SREBP1 protein in liver", "setting": "SREBP1 [5]", "result": "reduced"}, {"measurement": "precursor SREBP1 protein in liver", "setting": "SREBP1 [5]", "result": "reduced"}, {"measurement": "HDAC3 nuclear content in liver", "setting": "HDAC3", "result": "not significantly changed"}, {"measurement": "interaction with GAPDH", "setting": "GAPDH [6]", "result": "not with the control protein, GAPDH"}, {"measurement": "precursor pSREBP1 in cytosolic fraction", "setting": "SREBP1 [7]; 30 μmol/L, 2 hours after HPCD, 4 experiments", "result": "remained unchanged"}, {"measurement": "nSREBP1 in cytosolic fraction", "setting": "SREBP1 [7]; 30 μmol/L, 2 hours after HPCD, 4 experiments, P<0.05", "result": "significantly more"}, {"measurement": "processing of SREBP precursors to nuclear (mature) forms, SREBP1", "setting": "SREBP1 [7]; 2 hours after HPCD, cytosolic fraction", "result": "unaffected"}, {"measurement": "further reduction of nuclear nSREBP1 at 30 μmol/L", "setting": "SREBP1 [7]; gradual sterol depletion, 24 hours, 30 vs 10 μmol/L", "result": "did not further reduce nSREBP1 in the nucleus by a significant amount"}, {"measurement": "completeness of SREBP nuclear transport inhibition", "setting": "SREBP1 [7]; rapid and gradual sterol depletion protocols, HepG2", "result": "did not completely reduce nuclear transport of SREBPs"}, {"measurement": "concentration dependence of nSREBP1 nuclear reduction", "setting": "SREBP1 [7]; rapid depletion with HPCD, 2 hours, 0, 10 or 30 μmol/L", "result": "concentration dependent"}, {"measurement": "protection from atherosclerosis, lower dose", "setting": "ldlr^−/− mice [8]", "result": "not protected"}, {"measurement": "delivery to blood cells and organs", "setting": "[9]", "result": "easily delivered"}, {"measurement": "interaction with GAPDH", "setting": "GAPDH [10]", "result": "not with the nonspecific cytoplasmic control protein GAPDH"}, {"measurement": "nuclear SREBP2 protein in liver", "setting": "SREBP2 [11]", "result": "reduced"}, {"measurement": "precursor SREBP2 protein in liver", "setting": "SREBP2 [11]", "result": "reduced"}, {"measurement": "nSREBP2 in cytosolic fraction", "setting": "SREBP2 [12]; 30 μmol/L, 3 experiments", "result": "not significantly increased"}, {"measurement": "precursor pSREBP2 in cytosolic fraction", "setting": "SREBP2 [12]; 30 μmol/L, 3 experiments", "result": "remained unchanged"}, {"measurement": "processing of SREBP precursors to nuclear (mature) forms, SREBP2", "setting": "SREBP2 [12]; cytosolic fraction", "result": "unaffected"}, {"measurement": "suppression of diabetes, duration", "setting": "NOD mice", "result": 1, "unit": "year"}]}]}
